PAX8 reporter: inhibitors of PAX8 transcriptional activity in RMG-I cells; RMG-I TPO-luciferase reporter, SteadyGlo, 24 h; inhibition, % at 12.6 µM; 1.2% of 360,000 active;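 active means mean replicate inhibition at least 60% with every replicate also reaching 60%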;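 further: luciferase light reporting Pax8 driven TPO promoter activity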
AF4-AF9 inh: inhibitors of human MLL-AF4/AF9 interaction | 0.47% of 350,000 active | inhibition, % at 10 µM | P42568 | AlphaScreen, biotin-AF4 peptide binding to FLAG-AF9;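 active means every replicate reaching a set inhibition limit, whatever the replicate mean, cut at about 25% in these data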
Target sequence (P42568 whole entry, looked up): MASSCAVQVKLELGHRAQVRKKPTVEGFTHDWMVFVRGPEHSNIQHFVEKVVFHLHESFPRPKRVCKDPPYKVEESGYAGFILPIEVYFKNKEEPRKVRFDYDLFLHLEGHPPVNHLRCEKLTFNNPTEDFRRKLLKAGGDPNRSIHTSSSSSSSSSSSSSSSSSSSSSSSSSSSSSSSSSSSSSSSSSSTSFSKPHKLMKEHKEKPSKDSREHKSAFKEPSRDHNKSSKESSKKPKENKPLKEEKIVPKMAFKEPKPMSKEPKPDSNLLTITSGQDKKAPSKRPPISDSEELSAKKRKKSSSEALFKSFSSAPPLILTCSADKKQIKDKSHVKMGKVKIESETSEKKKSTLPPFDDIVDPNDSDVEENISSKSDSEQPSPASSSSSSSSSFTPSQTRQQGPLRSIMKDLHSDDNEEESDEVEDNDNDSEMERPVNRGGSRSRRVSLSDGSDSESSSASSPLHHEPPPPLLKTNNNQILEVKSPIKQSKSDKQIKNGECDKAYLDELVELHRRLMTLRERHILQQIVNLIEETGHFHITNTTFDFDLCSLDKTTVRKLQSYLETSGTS
Env fusion inh: HIV envelope-mediated fusion inhibition | AID 651610 | 1.1% of 360,000 active | HeLa-JRFL Env/CEM21 cell fusion, luciferase | inhibition, % at 12.3 µM;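 active means mean replicate inhibition score of at least 50 and every replicate individually at or above 50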
FN deposit inh: fibronectin deposition inhibition. AH1F fibroblasts, Alexa488-fibronectin deposition fluorescence, overnight. inhibition, % at 12.6 µM. 0.086% of 350,000 active. AID 743247;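 active means mean inhibition across replicates of 30% or more, regardless of how many single replicates reach that level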
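Schedule: 1 h cell adhesion before compound, then overnight fibronectin incubation; test system: AH1F fibroblast monolayer depositing Alexa488-labelled fibronectin into matrix; quantity: 10000 AH1F cells per well; probe or stimulus: fluorescent fibronectin at 24 nM final; signal: fluorescence, ex 485 nm, em 525 nm; evaluation: percent inhibition as loss of matrix-bound fibronectin fluorescence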
EWS-Fli inh: blocks EWS/Fli oncoprotein-driven transcription | A673 NR0B1-luciferase reporter, viability-normalised | inhibition, % at 12.6 µM | 0.67% of 350,000 active;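 active means mean inhibition of at least 50% after viability correction, with every replicate also passing that limit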;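 further: firefly luciferase signal divided by Alamar Blue viability fluorescence both relative to DMSO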
N-glyco inh: N-linked glycosylation inhibition. AID 588692. D54 ERlucT glycosylation luciferase reporter, 24 h; percent of 100 nM tunicamycin response. 0.23% of 360,000 active. reporter increase, % at 12.5 µM;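 active means mean luciferase reporter signal, scaled so untreated is 0 and the glycosylation-blocking control 100, at or above a set limit in every replicate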;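 further: luciferase carries N-glycosylation sites so blocking glycosylation raises the light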
Large screens that a line does not name were inactive; [ ] = dose if it differs, or a comment. Most compounds without a hit are left out; they make up all but 2.5% or so of the library.

CC(C)CC#Cc1ccc2c(c1)O[C@H](CN(C)Cc1ccc(C(=O)O)cc1)[C@@H](C)CN([C@H](C)CO)S2(=O)=O	PAX8 reporter 80 (no result: FN deposit inh, N-glyco inh)
COc1cccc(C2CC(c3ccc(C)cc3)n3nc(N)nc3N2)c1 (stereo not given)	Env fusion inh 66.0
COc1ccc(CN(C)C[C@H]2OCCCC[C@@H](C)Oc3ccc(NS(=O)(=O)c4ccc(C)cc4)cc3C(=O)N([C@H](C)CO)C[C@@H]2C)cc1	none (no result: FN deposit inh, N-glyco inh)
C[C@@H]1CN([C@@H](C)CO)C(=O)c2cc(NC(=O)Nc3ccc(C(F)(F)F)cc3)ccc2O[C@@H](C)CCCCO[C@@H]1CN(C)CC1CCCCC1	PAX8 reporter 108 (no result: N-glyco inh)
COc1ccc(NC(=O)Nc2cccc3c2O[C@@H](CN(C)Cc2ccncc2)[C@H](C)CN([C@@H](C)CO)C3=O)cc1	none (no result: Env fusion inh, FN deposit inh, N-glyco inh)
CC(C)NC(=O)N(C)C[C@H]1Oc2ccc(NC(=O)C3CC3)cc2CC(=O)N([C@@H](C)CO)C[C@@H]1C	none (no result: FN deposit inh, N-glyco inh)
Cc1cccc(S(=O)(=O)N(C)C[C@@H]2OCc3ccccc3-c3c(n(C)c4ccccc34)C(=O)N([C@H](C)CO)C[C@@H]2C)c1	none (no result: PAX8 reporter, Env fusion inh, N-glyco inh)
COc1cccc(NC(=O)c2cc3ccccc3oc2=O)c1	none
C[C@@H]1CN([C@H](C)CO)C(=O)c2cc(NS(=O)(=O)c3ccc(F)cc3)ccc2O[C@@H](C)CCCCO[C@@H]1CN(C)S(=O)(=O)c1cn(C)cn1	none (no result: N-glyco inh)
COc1ccc(NC(=O)C(=O)NCC2CCCN2S(=O)(=O)c2cc(C)ccc2C)cc1 (stereo not given)	EWS-Fli inh 57
C=CCn1c(SCC(=O)NCCC2=CCCCC2)nc2ccc(Cl)cc2c1=O	Env fusion inh 62.5 (no result: AF4-AF9 inh, EWS-Fli inh)
C[C@@H]1CN([C@@H](C)CO)C(=O)c2cccc(NC(=O)Nc3ccc4c(c3)OCO4)c2O[C@H]1CN(C)Cc1ccc2c(c1)OCO2	none (no result: FN deposit inh, N-glyco inh)
C[C@H]1CCCCO[C@@H](CN(C)C(=O)Nc2ccc(F)cc2)[C@@H](C)CN([C@@H](C)CO)C(=O)c2cc(N(C)C)ccc2O1	none (no result: AF4-AF9 inh, FN deposit inh, N-glyco inh)
C[C@H]1CN([C@@H](C)CO)C(=O)Cc2cc(NC(=O)Nc3ccc(C(F)(F)F)cc3)ccc2O[C@@H]1CN(C)Cc1ccccc1	Env fusion inh 82[16.7 µM] (no result: N-glyco inh)
COc1cc(/C=C/C(=O)c2ccc(NS(=O)(=O)c3ccc(C)cc3)cc2)ccc1OC(F)F	none (no result: AF4-AF9 inh, EWS-Fli inh)
COc1cccc(NC(=O)N2CC(=O)N3[C@H](C2)[C@@H](c2ccc(C#CC4CCCC4)cc2)[C@@H]3CO)c1	none (no result: Env fusion inh, N-glyco inh)
C[C@@H]1CN([C@H](C)CO)C(=O)Cc2cc(NC(=O)CCC(F)(F)F)ccc2O[C@@H]1CN(C)Cc1ccc2c(c1)OCO2	none (no result: AF4-AF9 inh, FN deposit inh, N-glyco inh)
C[C@@H]1CCCCO[C@H](CN(C)S(=O)(=O)c2ccc(Cl)cc2)[C@@H](C)CN([C@@H](C)CO)C(=O)c2cc(NC(=O)Nc3ccccc3)ccc2O1	none (no result: FN deposit inh, N-glyco inh)
CCN1CCN(c2nc(-c3cccs3)nc3ccccc23)CC1	PAX8 reporter 134 (no result: Env fusion inh)
CC1CCN(C(=O)Cn2c(=O)oc3cc(S(=O)(=O)N4CCCCC4)ccc32)CC1	none
COc1ccc(S(=O)(=O)Nc2ccc3c(c2)CC(=O)N([C@@H](C)CO)C[C@@H](C)[C@H](CN(C)Cc2ccc(-c4ccccc4)cc2)O3)cc1	PAX8 reporter 95 (no result: FN deposit inh, N-glyco inh)
COc1ccc2c3c([nH]c2c1)[C@@H](CO)N(C(=O)C1CCCC1)CC31CCN(C(=O)NC(C)C)CC1	none (no result: Env fusion inh, FN deposit inh, N-glyco inh)
CC1CN(C)C(C)c2c1oc1ccc([N+](=O)[O-])cc21 (stereo not given)	none
CN1C(=O)c2cc(NC(=O)c3cscn3)ccc2OC[C@H]2O[C@H](CC(=O)N3CCCCC3)CC[C@@H]21	none (no result: N-glyco inh)
C[C@H](CO)N1C[C@H](C)[C@@H](CN(C)Cc2ccc(-c3ccccc3)cc2)Oc2ccc(NC(=O)C3CC3)cc2CC1=O	PAX8 reporter 104 (no result: FN deposit inh, N-glyco inh)
N#Cc1nc(NCC(F)F)nc(Nc2cc(F)cc(F)c2)n1	PAX8 reporter 98 (no result: AF4-AF9 inh)
C[C@H]1CN([C@@H](C)CO)C(=O)Cc2cc(NC(=O)Cc3cn(C)c4ccccc34)ccc2O[C@H]1CN(C)S(=O)(=O)c1ccccc1	Env fusion inh 67[16.7 µM] (no result: FN deposit inh, N-glyco inh)
C[C@H]1CN([C@@H](C)CO)S(=O)(=O)c2ccc(C#CC3CC3)cc2O[C@H]1CN(C)Cc1ccccc1F	none (no result: PAX8 reporter, N-glyco inh)
Cc1ccc(NC(=O)c2cc(S(=O)(=O)N(C)C)ccc2N2CCCC2)cc1F	N-glyco inh 90.2 (no result: EWS-Fli inh)
COc1ccccc1N1CCN(/N=C/c2cc([N+](=O)[O-])ccc2Cl)CC1	AF4-AF9 inh inconclusive (no result: FN deposit inh)
